Measurements as given in ChEMBL document CHEMBL3046143, “Occurrence and distribution of organochlorine pesticides (OCPs) in tomato (Lycopersicon esculentum) crops from organic production” (J Agric Food Chem, 2003).
Structures can show the parent of a compound that is named as a salt.

Assays:
Fruit [1] = experiment: Drug uptake in Solanum lycopersicum (tomato) fruit flesh after 60 to 151 days post germination by GC-ECD analysis; assay type: ADME
Method in brief: (§1)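 Organically grown tomatoes: seeded October 2000 in a pine-needle-enriched plot (period 1), transplanted in November to an unamended plot (periods 2–3), harvested March 2001. Tissues were blender-homogenized and analyzed by GC-ECD on a 30 m SPB-5 capillary column, with helium carrier at 1.5 mL/min. Quantified against external OCP standards as mean ng/g dry wt; LODs were 0.12–0.4 ng/g dry wt; samples were run in duplicate.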

[2] = Octanol-water partition coefficient, log KOW of the compound; assay type: physicochemical; conditions: read-out: log KOW
Root [3] = experiment: Drug uptake in Solanum lycopersicum (tomato) root after 60 to 151 days post germination by GC-ECD analysis; assay type: ADME; method in brief: as §1
Stem [4] = experiment: Drug uptake in Solanum lycopersicum (tomato) stem after 60 to 151 days post germination by GC-ECD analysis; assay type: ADME; method in brief: as §1
Root [5] = experiment: Drug uptake in Solanum lycopersicum (tomato) root after 16 to 59 days post germination by GC-ECD analysis; assay type: ADME; method in brief: as §1
Leaf [6] = experiment: Drug uptake in Solanum lycopersicum (tomato) leaves after 60 to 151 days post germination by GC-ECD analysis; assay type: ADME; method in brief: as §1
Stem [7] = experiment: Drug uptake in Solanum lycopersicum (tomato) stem after 16 to 59 days post germination by GC-ECD analysis; assay type: ADME; method in brief: as §1
Root [8] = experiment: Drug uptake in Solanum lycopersicum (tomato) root after 1 to 15 days post germination by GC-ECD analysis; assay type: ADME; method in brief: as §1
Leaf [9] = experiment: Drug uptake in Solanum lycopersicum (tomato) leaves after 16 to 59 days post germination by GC-ECD analysis; assay type: ADME; method in brief: as §1
Stem [10] = experiment: Drug uptake in Solanum lycopersicum (tomato) stem after 1 to 15 days post germination by GC-ECD analysis; assay type: ADME; method in brief: as §1
Leaf [11] = experiment: Drug uptake in Solanum lycopersicum (tomato) leaves after 1 to 15 days post germination by GC-ECD analysis; assay type: ADME; method in brief: as §1
[12] = Root bioconcentration factor assessed as compound concentration in tomato plant dry mass to compound concentration in soil dry mass after 60 to 151 days post germination
Method in brief: (§2)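 Root bioconcentration factor is the mean OCP concentration in tomato roots divided by the mean concentration in bulk soil, both on a dry weight basis. Both matrices were analyzed by GC-ECD with external standard quantification. Period 1 was in a pine-needle-enriched seedbed plot and periods 2–3 in an unamended transplant plot. Soil water content was measured by oven drying at 110 °C.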

[13] = Root bioconcentration factor assessed as compound concentration in tomato plant dry mass to compound concentration in soil dry mass after 16 to 59 days post germination; method in brief: as §2
[14] = Root bioconcentration factor assessed as compound concentration in tomato plant dry mass to compound concentration in soil dry mass after 1 to 15 days post germination; method in brief: as §2
Fruit [15] = experiment: Drug uptake in Solanum lycopersicum (tomato) fruit peel after 60 to 151 days post germination by GC-ECD analysis; assay type: ADME; method in brief: as §1

SMILES | Drug uptake (Fruit [1]) | logP [2] | Drug uptake (Root [3]) | Drug uptake (Stem [4]) | Drug uptake (Root [5]) | Drug uptake (Leaf [6]) | Drug uptake (Stem [7]) | Drug uptake (Root [8]) | Drug uptake (Leaf [9]) | Drug uptake (Stem [10]) | Drug uptake (Leaf [11]) | Ratio [12] | Ratio [13] | Ratio [14] | Drug uptake (Fruit [15])
O=S1OC[C@@H]2[C@H](CO1)[C@@]1(Cl)C(Cl)=C(Cl)[C@]2(Cl)C1(Cl)Cl (stereo partly drawn) [ALPHA-ENDOSULFAN] | 4.5 ng/g | < 4 | 0.3 ng/g | 0.9 ng/g | 1.3 ng/g | 3.5 ng/g | 0.9 ng/g | 0.8 ng/g | 1.5 ng/g | 1.2 ng/g | 1 ng/g | 4.3 | 18.6 | 10 | 12.3 ng/g
O=S1(=O)OCC2C(CO1)C1(Cl)C(Cl)=C(Cl)C2(Cl)C1(Cl)Cl (stereo not given) [ENDOSULFAN SULFATE] | 305.5 ng/g | < 4 | 71.4 ng/g | 82.1 ng/g | 21.1 ng/g | 38.2 ng/g | 99.7 ng/g | 151.6 ng/g | 48.2 ng/g | 246.9 ng/g | 126.5 ng/g | 4.5 | 1.3 | 9.2 | 80.6 ng/g
Cl[C@H]1[C@H](Cl)[C@@H](Cl)[C@H](Cl)[C@@H](Cl)[C@@H]1Cl [BETA-HEXACHLOROCYCLOHEXANE] | 5.4 ng/g | < 4 | 1.2 ng/g | 2.1 ng/g | 1.1 ng/g | 1.6 ng/g | 4.2 ng/g | 3.7 ng/g | 2.2 ng/g | 8.9 ng/g | 4.2 ng/g | 3 | 2.7 | 9.2 | 1.5 ng/g
Clc1ccc(C(c2ccc(Cl)cc2)C(Cl)(Cl)Cl)cc1 [CHLOROPHENOTHANE] | 29.2 ng/g | > 6 | 7.3 ng/g | 6.8 ng/g | 2.5 ng/g | 2.3 ng/g | 10.5 ng/g | 19.2 ng/g | 8.24 ng/g | 9.4 ng/g | 8.9 ng/g | – | – | 2.6 | 8.8 ng/g
Cl[C@H]1[C@H](Cl)[C@@H](Cl)[C@@H](Cl)[C@H](Cl)[C@H]1Cl [LINDANE] | 14.4 ng/g | < 4 | 3.9 ng/g | 4.6 ng/g | 4.7 ng/g | 0.9 ng/g | 9.4 ng/g | 16.2 ng/g | 4 ng/g | 27.5 ng/g | 9.9 ng/g | 3.2 | 3.9 | 12.3 | 2.1 ng/g
O=S1OC[C@@H]2[C@H](CO1)[C@]1(Cl)C(Cl)=C(Cl)[C@]2(Cl)C1(Cl)Cl (stereo partly drawn) [BETA-ENDOSULFAN] | 6.6 ng/g | < 4 | 0.9 ng/g | 1.6 ng/g | 0.9 ng/g | 3.3 ng/g | 3.2 ng/g | 2 ng/g | 2.9 ng/g | 1.1 ng/g | 1.1 ng/g | 15 | 15 | 50 | 10.8 ng/g
ClC(Cl)=C(c1ccc(Cl)cc1)c1ccc(Cl)cc1 [DICHLORODIPHENYLDICHLOROETHYLENE] | 6.4 ng/g | – | 2.4 ng/g | 1.8 ng/g | 23.2 ng/g | 6 ng/g | 8.6 ng/g | 9.1 ng/g | 2.2 ng/g | 7.4 ng/g | 2.8 ng/g | – | – | 5.3 | 3.2 ng/g
Cl[C@H]1[C@H](Cl)[C@@H](Cl)[C@H](Cl)[C@@H](Cl)[C@H]1Cl [DELTA-HEXACHLOROCYCLOHEXANE] | 2.3 ng/g | < 4 | 1.7 ng/g | 1.6 ng/g | 0.8 ng/g | 1.2 ng/g | 3.6 ng/g | 3.7 ng/g | 1.1 ng/g | 4.7 ng/g | 2.4 ng/g | 1.5 | 0.7 | 18.5 | 1.4 ng/g
Cl[C@H]1[C@H](Cl)[C@H](Cl)[C@@H](Cl)[C@H](Cl)[C@H]1Cl [ALPHA-HEXACHLOROCYCLOHEXANE] | 7.4 ng/g | < 4 | 1.3 ng/g | 1.3 ng/g | 0.4 ng/g | 0.6 ng/g | 1.1 ng/g | 1.9 ng/g | 0.8 ng/g | 1.7 ng/g | 1.2 ng/g | 13 | 4 | 9.5 | 1.4 ng/g
